From PubChem BioAssay
FLuc act counter: firefly luciferase counter-screen for stimulation assays. ATPlite luciferase biochemical, luminescence, 10 min; 0 = ATP-free wells, 1 = DMSO control. activation factor at 10 µM. P08659. 200,000 tested, under 10 active;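 active = luciferase activation factor, scaled between plate controls, of at least 2 with compound at 10 µM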
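test system = cell-free luciferase reagent | medium = PBS as buffer for the ATP substrate | dosing = test compounds dosed from 2 mM stocks in 100% DMSO | incubation = 10 min at ambient temperature | detection = luminescence measurement of luciferase light output | benchmarks = low control with PBS replacing ATP, high control enzyme plus ATP without compound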
APP 5'UTR act: APP 5'UTR luciferase reporter activation; SH-SY5Y APP 5'UTR luciferase reporter, luminescence; zero percent = DMSO vehicle wells; activation, % at 2 µM; 190,000 compounds, 1% hits;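 active = activation above a set limit, based on mean plus 3 SD of controls, cut at about 140% in these data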
STAT1 activator: activators of IFN-gamma induced STAT1 signaling; NIH 3T3 STAT1-luciferase reporter, luminescence; 100% = IFN-gamma alone, no compound; activation (% of control), % at 5.5 µM; 200,000 compounds, 2.6% hits; AID 932;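 active = activation above the screen-wide mean activation plus 3 SD, cut at about 130% in these data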;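 also: raw ratio to IFN-gamma control signal so 100% means no change and 0% no light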
Rad51 HR inh: Rad51 (human) homologous recombination inhibition; Q06609; hRad51 DNA strand exchange, fluorescence dequenching; inhibition, % at 10 µM; 200,000 compounds, 0.085% hits;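 active = inhibition above 40% at the single screening dose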;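 also: 0% = DMSO control wells and 100% = blanks with heterologous ssDNA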
Target sequence (Q06609 whole entry, looked up): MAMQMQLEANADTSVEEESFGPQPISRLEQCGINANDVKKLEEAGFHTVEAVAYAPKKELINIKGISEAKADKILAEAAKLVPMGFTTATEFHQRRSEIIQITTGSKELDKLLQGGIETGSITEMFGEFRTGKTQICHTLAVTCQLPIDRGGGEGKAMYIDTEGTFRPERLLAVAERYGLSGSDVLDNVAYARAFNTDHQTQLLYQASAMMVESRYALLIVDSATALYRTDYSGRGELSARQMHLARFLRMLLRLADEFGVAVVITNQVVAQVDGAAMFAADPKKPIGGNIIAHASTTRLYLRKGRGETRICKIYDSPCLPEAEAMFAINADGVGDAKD
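Test system: preformed human Rad51 ssDNA filaments. Compound dosing: single dose, 10 µM final compound. Incubation: filaments 15 min 37 °C, then compound 30 min. Technique: FRET fluorescence dequenching, excitation 485 nm, emission 520 nm. Read-out basis: percent inhibition from fluorescence, normalised to plate control and blank means. Benchmarks: plate controls and plate blanks.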
NF-kB neuron act: raises NF-kB expression in human neuronal cells; NF-kB reporter expression; stronger effect = higher value; fold change at 12.5 µM; 190,000 compounds, 1.6% hits; AID 1239; in the data active = fold change above about 3.3
FLuc inhib CS: inhibits firefly luciferase, flagging false hits in luciferase inhibition screens | ATPLite firefly luciferase biochemical luminescence, 10 min | inhibition, % at 10 µM | 200,000 compounds, 1.5% hits | AID 1006;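 active = inhibition above about 50% when tested at 10 µM, limit read from the data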
* hit, by the source's call; nt = no result shown. Only some compounds are listed: those with a hit (about 3.9% of all), similar ones and a draw of the others.

SMILES	FLuc act counter	APP 5'UTR act	STAT1 activator	Rad51 HR inh	NF-kB neuron act	FLuc inhib CS
O=C(O)c1cc(-c2ccccc2)nc2ccccc12	0.8	0	99	-4	1.8	20
Cc1csc(NC(=O)c2ccc(OCC3CCCO3)cc2)n1 (stereo not drawn)	0.3	160*	44	3	4.8*	74*
CC(C)OC(=O)c1cccc(-c2ccc(C=O)o2)c1	0.9	24	114	-7	2	6
O=C(O)c1ccc(/C=N/Nc2ccc(F)cc2F)cc1	0.8	170*	115	-28	12*	16
c1ccc(-n2cnnc2SCc2cn3ccsc3n2)cc1	1	3	88	0	0.94	-2
CCSc1nn2c(=O)c3ccccc3nc2s1	0.7	43	131*	4	2.4	27
CCCNC(=O)c1ccc(-c2nc3ccccc3s2)s1	0.1	155*	88	nt	4.6*	90*
Cc1cccc(NC(=S)NC(C)(C)CC(C)(C)C)c1	1.1	10	95	3	1.1	-6
NC(=O)C1(N2CCCCC2)CCN(c2nc(-c3ccc(Br)cc3)cs2)CC1	1.1	-5	96	-5	1.2	-6
CCOc1c2ccc(C(=O)NCCc3cccs3)cc2nn1CC	0.8	81	144*	2	3	19
CSCCC(NC(=O)OC(C)(C)C)C(=O)Oc1ccc2c(=O)c(-c3ccc4c(c3)OCCO4)coc2c1 (stereo not drawn)	0.7	173*	129*	-4	3.2	26
COc1cc2c(cc1OC)CN(C(=O)c1sc(-c3cnccn3)nc1C)CC2	nt	nt	nt	-5	nt	nt
CC(C)N(C(=S)Nc1cccnc1)c1ccccc1	nt	nt	nt	27	nt	nt
O=C(CC1NCCNC1=O)Nc1cccc([N+](=O)[O-])c1 (stereo not drawn)	1	-17	102	1	1.3	-4
CC(=O)Nc1nc(-c2ccc3c(c2)CCO3)cs1	0.9	80	141*	-28	2.6	10
COc1ccc(NC(=O)c2nc3nccc(C)n3n2)cn1	0.9	7	105	7	1.5	11
O=C(NC1CCCCC1)C(c1cccnc1)N(C(=O)CCl)c1cccc(Cl)c1 (stereo not drawn)	1.1	-26	78	-6	1.2	-7
Cc1ccc(C(=O)Nc2ccc(C(F)(F)F)n(C)c2=O)cc1	0.7	71	133*	26	0.99	30
COc1ccc(NC(=O)c2cc([N+](=O)[O-])ccc2O)cc1	0	-12	14	nt	nt	96*
C=CCN=C1NN=C(c2cc(C)n(CC=C)c2C)CS1	0.1	58	78	-1	0.25	92*
N#C/C(=C/c1ccc2c(c1)OCO2)C(=O)Nc1ccc(O)cc1	0.4	18	118	-4	2.1	60*
Cc1cccc(NCc2ccc(O)c3ncccc23)c1C	1.1	7	96	1	1.1	-5
Cc1cc(C(=O)COC(=O)c2ccccc2Br)c(C)n1CC1CCCO1 (stereo not drawn)	nt	nt	nt	-12	nt	nt
CCCC(=O)Nc1ccc2oc(-c3cncc(Br)c3)nc2c1	0.9	128	139*	-5	3.4*	11
COc1ccc2c(c1)CC/C(=C\C=C\c1ccccc1OC)C2=O	0.5	48	110	-3	1.7	52*
SMILES	FLuc act counter	APP 5'UTR act	STAT1 activator	Rad51 HR inh	NF-kB neuron act	FLuc inhib CS
Cc1cc(=O)[nH]c(SCn2nnc3ccccc3c2=O)n1	1.1	-1	100	-4	1.1	-10
Cc1cccc(/C=C(\C(=O)C(=O)O)c2ccc3ccccc3n2)c1	1	25	148*	-24	1	-2
NS(=O)(=O)c1ccc(NC(=O)c2c(F)cccc2Cl)cc1	nt	nt	nt	-11	nt	nt
O=C(Nc1ccc2nc(-c3cccnc3)[nH]c2c1)c1ccccc1F	0.6	24	106	3	0.64	36
CS(=O)(=O)Cc1cc(N2CCCC2)nc(-c2ccccc2)n1	1	-5	97	6	1.2	-2
N/C(=N\OC(=O)c1ccco1)c1ccccn1	0.4	77	116	-6	2.2	55*
Cc1ccc2oc(-c3cccc(NC(=O)/C=C/c4cccc([N+](=O)[O-])c4)c3C)nc2c1	0.8	90	136*	-7	0.95	20
CN(C)/C=C/C(=O)c1ccc(Cl)cc1	0.9	4	105	-5	1.1	5
CCOC(=O)C(C(=O)OCC)C(C[N+](=O)[O-])c1ccccc1 (stereo not drawn)	1	3	107	16	1.1	-2
Cc1ccc(S(=O)(=O)CCC(=O)OCn2nnc3ccccc3c2=O)cc1	1	7	93	3	1.1	-1
c1ccc(-c2csc(Nc3ccc4c(c3)OCCO4)n2)cc1	0.6	187*	139*	-3	4.8*	42
Fc1cc(F)c2nc(Nc3nc4cc5c(cc4s3)OCO5)sc2c1	1	16	113	11	2.2	-2
COc1ccc(NC(=O)c2oc3ccccc3c2NC(=O)C2CCCO2)cc1OC (stereo not drawn)	1	59	116	8	0.71	2
Cc1nc2sc(C(=O)Nc3ccccc3)c(N)c2c(C)c1[N+](=O)[O-]	0.9	168*	126	-5	1.7	13
O=C(NC1CC1)C1CCN(C2CCN(C(=O)/C=C/c3cccc(F)c3F)CC2)CC1	1.1	-7	106	9	1.2	-5
COc1cc(OC)c2c(C)c(Cl)c(=O)oc2c1	1	7	101	1	1.2	-2
C[n+]1c(/C=C/c2ccc3c(c2)OCO3)ccc2ccccc21	0.9	185*	115	-6	0.58	6
Fc1ccc(-n2nnc(-c3cnc4ccccc4c3)n2)cc1	0.3	98	24	4	2.2	74*
c1ccc(-c2ccc(-c3nc(-c4ccccn4)no3)cc2)cc1	0.1	-46	18	0	0.3	94*
O=C(N/N=C\C=C\c1ccco1)c1cc(-c2ccc3ccccc3c2)n[nH]1	0.8	30	133*	-3	2	16
Cc1cc(Cl)ccc1NC(=S)Nc1ccccn1	1	56	130*	-2	1.6	-3
COc1cc(C(CCN2CCCCC2)c2c(OC)cc(OC)c3c(C)cc(=O)oc23)cc(OC)c1OC (stereo not drawn)	nt	nt	nt	10	nt	nt
O=C(OCc1csc(-c2ccccc2)n1)c1ccc(O)cc1	1	64	150*	7	3.3	4
Fc1cccc(F)c1CSc1nc2ccccc2[nH]1	0.6	156*	145*	11	7.2*	37
CN1CCN(C(=O)/C(C#N)=C/c2ccc(OC(F)F)cc2)CC1	nt	nt	nt	44*	nt	nt
Cc1nn(-c2nc3ccccc3[nH]2)c(=O)c2ccccc12	0	-74	9	-2	0.29	97*
